Data from ChEMBL document CHEMBL4732207, “Design, Synthesis and Structure-Activity Relationship Studies of Glycosylated Derivatives of Marine Natural Product Lamellarin D” (Eur J Med Chem, 2021).
In brackets after ≈: the same amount, converted by molar mass. Values belong to the molecule of their own block, whether it stands above or below them. Activity calls are given as the source filed them. No cut-off for these calls is given here.

How the values were obtained:
HGC-27 = assay: Cytotoxicity against human HGC-27 cells assessed as reduction in cell viability incubated for 72 hrs by MTT assay; format: functional, cell-based; settings: HGC-27, 72 h
Summary of the method: (§1)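 Cells resuspended in DMEM plus 10% FBS and seeded at 5 000 cells/well. They were incubated overnight at 37 °C in 5% CO2, then exposed to serial dilutions for 72 h at 37 °C. Medium was replaced with fresh medium containing 0.5 mg/mL MTT for 4 h, formazan dissolved in DMSO, and A540 read. Proliferation = A540 treated/control ×100%. IC50 is the concentration inhibiting proliferation by 50%.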

HCT-116 = assay: Cytotoxicity against human HCT-116 cells assessed as reduction in cell viability incubated for 72 hrs by MTT assay; format: functional, cell-based; settings: HCT-116, 72 h; summary of the method: as §1
HepG2 = assay: Cytotoxicity against human HepG2 cells assessed as reduction in cell viability incubated for 72 hrs by MTT assay; format: functional, cell-based; settings: HepG2, 72 h; summary of the method: as §1
MDA-MB-231 [1] = assay: Cytotoxicity against human MDA-MB-231 cells assessed as reduction in cell viability incubated for 72 hrs by MTT assay; format: functional, cell-based; settings: MDA-MB-231, 72 h; summary of the method: as §1
A549 = assay: Cytotoxicity against human A549 cells assessed as reduction in cell viability incubated for 72 hrs by MTT assay; format: functional, cell-based; settings: A549, 72 h; summary of the method: as §1
MDA-MB-231 [2] = assay: Induction of cell cycle arrest in human MDA-MB-231 cells assessed as increase in accumulation of G2/M phase incubated for 24 hrs by PI staining based flow cytometry analysis; format: functional; settings: dose 10-50 nM
Summary of the method: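 MDA-MB-231 cells (5 × 10^5) seeded in six-well plates, cultured overnight at 37 °C, then treated at 10, 20 or 50 nM for 24 h. Lamellarin D was the positive control at 20 and 50 nM. Cells were trypsinized, washed twice in PBS and fixed in 70% ethanol overnight at −20 °C. After washing, cells were stained with propidium iodide. Phase distribution was read by flow cytometry.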

MDA-MB-231 [3] = assay: Induction of apoptosis in human MDA-MB-231 cells at 50 nM incubated for 24 hrs by annexin-V-FITC and PI staining based flow cytometry analysis; format: functional, cell-based
[4] = Aqueous solubility of compound in deionized water by HPLC-HRMS analysis; format: physicochemical; settings: buffer
[5] = target: T1, DNA topoisomerase 1 (Homo sapiens) (UniProt P11387); assay: Inhibition of topoisomerase 1 (unknown origin) assessed as reduction in relaxation of supercoiled plasmid pBR322 DNA at 10 uM incubated for 30 mins by agarose gel electrophoresis
T1 sequence (whole entry): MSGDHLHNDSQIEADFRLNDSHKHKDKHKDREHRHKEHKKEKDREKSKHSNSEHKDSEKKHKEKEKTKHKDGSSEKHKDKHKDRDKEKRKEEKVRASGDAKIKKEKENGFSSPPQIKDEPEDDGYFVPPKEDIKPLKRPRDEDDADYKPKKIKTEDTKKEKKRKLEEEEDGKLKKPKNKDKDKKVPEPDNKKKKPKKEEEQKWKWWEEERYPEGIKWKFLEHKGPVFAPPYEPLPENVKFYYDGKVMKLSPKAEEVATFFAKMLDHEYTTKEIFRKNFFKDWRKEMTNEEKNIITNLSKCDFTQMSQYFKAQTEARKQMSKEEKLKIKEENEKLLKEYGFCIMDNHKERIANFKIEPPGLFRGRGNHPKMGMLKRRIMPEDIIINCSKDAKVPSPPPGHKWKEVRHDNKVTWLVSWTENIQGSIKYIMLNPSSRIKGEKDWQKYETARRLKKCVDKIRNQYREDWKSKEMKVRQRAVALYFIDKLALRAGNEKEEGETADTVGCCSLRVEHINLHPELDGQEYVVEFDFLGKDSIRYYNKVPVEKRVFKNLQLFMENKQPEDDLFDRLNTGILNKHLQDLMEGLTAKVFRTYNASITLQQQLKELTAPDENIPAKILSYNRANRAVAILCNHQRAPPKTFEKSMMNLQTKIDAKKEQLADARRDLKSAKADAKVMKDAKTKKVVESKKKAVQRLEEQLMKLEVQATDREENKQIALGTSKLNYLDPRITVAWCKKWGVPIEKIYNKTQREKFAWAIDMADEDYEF
Summary of the method: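 Reaction mix held 10X Topo I buffer, supercoiled pBR322 (250 ng), Topo I (2 U) and compound at 10 µM, incubated 37 °C for 30 min. Stopped with 10% SDS, then proteinase K digestion for 30 min. Products run on 1% agarose without stain, post-stained with 4s Green for 50 min and imaged under UV. Read-out is loss of relaxation.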

solubility [4]: 2 nM (≈ 1.32 ng/mL)
Compound: COc1cc(-c2c3c4cc(OC)c(O[C@@H]5O[C@H](CO)[C@@H](O)[C@H](O)[C@H]5O)cc4oc(=O)c3n3ccc4cc(O)c(OC)cc4c23)ccc1O
IC50 (HGC-27): 162 nM
IC50 (HCT-116): 10 nM
IC50 (HepG2): 15 nM
Activity (MDA-MB-231 [2]): Dose-dependent effect
Activity (MDA-MB-231 [3]): Active
IC50 (MDA-MB-231 [1]): 34 nM
IC50 (A549): 3 nM

solubility [4]: 257.78 nM (≈ 171 ng/mL)
Compound: COc1cc(-c2c3c4cc(OC)c(O)cc4oc(=O)c3n3ccc4cc(O[C@@H]5O[C@H](CO)[C@@H](O)[C@H](O)[C@H]5O)c(OC)cc4c23)ccc1O
IC50 (HGC-27): 114 nM
IC50 (HCT-116): 14 nM
IC50 (HepG2): 24 nM
IC50 (MDA-MB-231 [1]): 32 nM
IC50 (A549): 47 nM

solubility [4]: 0.37 nM (≈ 0.245 ng/mL)
Compound: COc1cc(-c2c3c4cc(OC)c(O[C@H]5O[C@H](CO)[C@@H](O)[C@H](O)[C@@H]5O)cc4oc(=O)c3n3ccc4cc(O)c(OC)cc4c23)ccc1O
IC50 (HGC-27): 137 nM
IC50 (HCT-116): 206 nM
IC50 (HepG2): 570 nM
IC50 (MDA-MB-231 [1]): 316 nM
IC50 (A549): 374 nM

solubility [4]: 0.12 nM (≈ 0.0794 ng/mL)
Compound: COc1cc(-c2c3c4cc(OC)c(O[C@@H]5O[C@H](CO)[C@H](O)[C@H](O)[C@H]5O)cc4oc(=O)c3n3ccc4cc(O)c(OC)cc4c23)ccc1O
IC50 (HGC-27): 90 nM
IC50 (HCT-116): 18 nM
IC50 (HepG2): 58 nM
IC50 (MDA-MB-231 [1]): 25 nM
IC50 (A549): 20 nM

solubility [4]: 235.82 nM (≈ 156 ng/mL)
Compound: COc1cc(-c2c3c4cc(OC)c(O)cc4oc(=O)c3n3ccc4cc(O[C@@H]5O[C@H](CO)[C@H](O)[C@H](O)[C@H]5O)c(OC)cc4c23)ccc1O
IC50 (HGC-27): 114 nM
IC50 (HCT-116): 37 nM
IC50 (HepG2): 48 nM
IC50 (MDA-MB-231 [1]): 18 nM
IC50 (A549): 13 nM

solubility [4]: 0.23 nM (≈ 0.152 ng/mL)
Compound: COc1cc(-c2c3c4cc(OC)c(O)cc4oc(=O)c3n3ccc4cc(O[C@H]5O[C@H](CO)[C@@H](O)[C@H](O)[C@@H]5O)c(OC)cc4c23)ccc1O
IC50 (HGC-27): 219 nM
IC50 (HCT-116): 1420 nM
IC50 (HepG2): 3880 nM
IC50 (MDA-MB-231 [1]): 1990 nM
IC50 (A549): 3240 nM

The next lines start with the molecule.

Compound: COc1cc(-c2c3c4cc(OC)c(O)cc4oc(=O)c3n3ccc4cc(O[C@@H]5O[C@H](CO)[C@@H](O)[C@H]5O)c(OC)cc4c23)ccc1O
IC50 (HGC-27): 1240 nM
IC50 (HCT-116): 1280 nM
IC50 (HepG2): 937 nM
IC50 (MDA-MB-231 [1]): 5080 nM
IC50 (A549): 4120 nM

Compound: COc1cc2c(cc1O)oc(=O)c1c2c(-c2ccc(O[C@@H]3O[C@H](CO)[C@H](O)[C@H](O)[C@H]3O)c(OC)c2)c2c3cc(OC)c(O)cc3ccn21
inhibition [5]: Active
IC50 (HGC-27): 16600 nM
IC50 (HCT-116): 13700 nM
IC50 (HepG2): > 50000 nM
solubility [4]: 0.49 nM (≈ 0.324 ng/mL)
IC50 (MDA-MB-231 [1]): > 50000 nM
IC50 (A549): > 50000 nM

Compound: COc1cc2c(ccn3c2c(-c2ccc(O[C@@H]4O[C@H](CO)[C@@H](O)[C@H](O)[C@H]4O)c(OC)c2)c2c4cc(OC)c(O[C@@H]5O[C@H](CO)[C@@H](O)[C@H](O)[C@H]5O)cc4oc(=O)c23)cc1O
inhibition [5]: Active
IC50 (HGC-27): 7220 nM
IC50 (HCT-116): 6770 nM
IC50 (HepG2): 28800 nM
solubility [4]: 257.55 nM (≈ 212 ng/mL)
IC50 (MDA-MB-231 [1]): 7370 nM
IC50 (A549): 16400 nM

Compound: COc1cc2c(cc1O)oc(=O)c1c2c(-c2ccc(O[C@@H]3O[C@H](CO)[C@@H](O)[C@H](O)[C@H]3O)c(OC)c2)c2c3cc(OC)c(O[C@@H]4O[C@H](CO)[C@@H](O)[C@H](O)[C@H]4O)cc3ccn21
inhibition [5]: Active
IC50 (HGC-27): 27100 nM
IC50 (HCT-116): 5280 nM
IC50 (HepG2): 40100 nM
solubility [4]: 96.75 nM (≈ 79.7 ng/mL)
IC50 (MDA-MB-231 [1]): 13300 nM
IC50 (A549): 13700 nM

Compound: COc1cc(-c2c3c4cc(OC)c(O)cc4oc(=O)c3n3ccc4cc(O)c(OC)cc4c23)ccc1O [LAMELLARIN D]
inhibition [5]: Active
IC50 (HGC-27): 236 nM
IC50 (HCT-116): 25 nM
IC50 (HepG2): 88 nM
Activity (MDA-MB-231 [2]): Dose-dependent effect
solubility [4]: 0.56 nM (≈ 0.28 ng/mL)
IC50 (MDA-MB-231 [1]): 31 nM
IC50 (A549): 4 nM

Compound: COc1cc2c(cc1O)oc(=O)c1c2c(-c2ccc(O[C@@H]3O[C@H](CO)[C@@H](O)[C@H]3O)c(OC)c2)c2c3cc(OC)c(O)cc3ccn21
IC50 (HGC-27): 224 nM
IC50 (HCT-116): 614 nM
IC50 (HepG2): 332 nM
IC50 (MDA-MB-231 [1]): 2110 nM
IC50 (A549): 659 nM

Compound: COc1cc(-c2c3c4cc(OC)c(O[C@@H]5O[C@H](CO)[C@@H](O)[C@H]5O)cc4oc(=O)c3n3ccc4cc(O)c(OC)cc4c23)ccc1O
IC50 (HGC-27): 862 nM
IC50 (HCT-116): 1160 nM
IC50 (HepG2): 627 nM
IC50 (MDA-MB-231 [1]): 2690 nM
IC50 (A549): 2860 nM

Compound: COc1cc2c(cc1O)oc(=O)c1c2c(-c2ccc(O[C@H]3O[C@H](CO)[C@@H](O)[C@H](O)[C@@H]3O)c(OC)c2)c2c3cc(OC)c(O)cc3ccn21
inhibition [5]: Active
IC50 (HGC-27): 31300 nM
IC50 (HCT-116): > 50000 nM
IC50 (HepG2): > 50000 nM
solubility [4]: 0.14 nM (≈ 0.0926 ng/mL)
IC50 (MDA-MB-231 [1]): > 50000 nM
IC50 (A549): > 50000 nM

Compound: COc1cc(-c2c3c4cc(OC)c(O[C@@H]5O[C@H](CO)[C@@H](O)[C@H](O)[C@H]5O)cc4oc(=O)c3n3ccc4cc(O[C@@H]5O[C@H](CO)[C@@H](O)[C@H](O)[C@H]5O)c(OC)cc4c23)ccc1O
IC50 (HGC-27): 74 nM
IC50 (HCT-116): 40 nM
IC50 (HepG2): 118 nM
solubility [4]: 182.31 nM (≈ 150 ng/mL)
IC50 (MDA-MB-231 [1]): 36 nM
IC50 (A549): 26 nM

Compound: COc1cc2c(cc1O)oc(=O)c1c2c(-c2ccc(O[C@@H]3O[C@H](CO)[C@@H](O)[C@H](O)[C@H]3O)c(OC)c2)c2c3cc(OC)c(O)cc3ccn21
inhibition [5]: Active
IC50 (HGC-27): > 50000 nM
IC50 (HCT-116): 26200 nM
IC50 (HepG2): 42900 nM
solubility [4]: 0.41 nM (≈ 0.271 ng/mL)
IC50 (MDA-MB-231 [1]): > 50000 nM
IC50 (A549): > 50000 nM
